Assay results: ChEMBL document CHEMBL1124927, “Synthesis and structure-activity relationships of new 7-[3-(fluoromethyl)piperazinyl]- and -(fluorohomopiperazinyl)quinolone antibacterials” (1990)
Values after ≈ are worked out from the molar mass of the structure shown.

System: Escherichia coli
Test: Median effective dose against female mice infected with Escherichia coli #311 after oral administration
Type: functional
Conditions: not given
How it was run: (§1)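 CD-1 female mice (20 ± 2 g) infected ip with 0.5 mL standardized bacterial suspension (E. coli #311 in trypticase–soy broth; S. aureus Smith in 5% hog gastric mucin). Dosed 0.5 h post-infection, oral or subcutaneous, 2-fold dose increments in 0.5 mL 0.2% aqueous agar; five mice per dose. 7-day survival pooled from three tests; ED50 by probit analysis, 95% confidence limits.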

| Structure (SMILES) | ED50 |
| --- | --- |
| CCn1cc(C(=O)O)c(=O)c2cc(F)c(N3CCNC(CF)C3)cc21 (stereo not drawn) | 2.8 mg/kg |

Same assay, conditions: Escherichia coli, po

| Structure (SMILES) | ED50 |
| --- | --- |
| CC1CN(c2cc3c(cc2F)c(=O)c(C(=O)O)cn3C2CC2)CCN1 (stereo not drawn) | 0.42 mg/kg |
| O=C(O)c1cn(C2CC2)c2cc(N3CCNC(CF)C3)c(F)cc2c1=O (stereo not drawn) | 1.2 mg/kg |

System: Escherichia coli
Test: Median effective dose against female mice infected with Escherichia coli #311 after subcutaneous administration
Type: functional
Conditions: sc
How it was run: as §1

| Structure (SMILES) | ED50 |
| --- | --- |
| CC1CN(c2cc3c(cc2F)c(=O)c(C(=O)O)cn3C2CC2)CCN1 (stereo not drawn) | 0.09 mg/kg |
| O=C(O)c1cn(C2CC2)c2cc(N3CCNC(CF)C3)c(F)cc2c1=O (stereo not drawn) | 0.6 mg/kg |
| CCn1cc(C(=O)O)c(=O)c2cc(F)c(N3CCNC(CF)C3)cc21 (stereo not drawn) | 3 mg/kg |

System: Escherichia coli
Test: In vitro minimal inhibitory concentration against Escherichia coli #311 (Ec(B))
Type: functional
Conditions: not given
How it was run: (§2)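 Agar dilution: two-fold serial drug dilutions in Mueller–Hinton agar; plates inoculated with 1–5 × 10⁴ CFU via Steers multiple inocula replicator; incubated 18 h at 35 °C. MIC = lowest concentration preventing macroscopic growth.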

| MIC | Structure (SMILES) |
| --- | --- |
| ≤ 0.015 µg/mL | CC1CN(c2cc3c(cc2F)c(=O)c(C(=O)O)cn3C2CC2)CCN1 (stereo not drawn) |
| 0.5 µg/mL (≈ 1.29 µM) | CCn1cc(C(=O)O)c(=O)c2cc(F)c(N3CCNC(C(F)F)C3)c(F)c21 (stereo not drawn) |
| 0.03 µg/mL (≈ 0.0826 µM) | O=C(O)c1cn(C2CC2)c2cc(N3CCNCC(F)C3)c(F)cc2c1=O (stereo not drawn) |
| 0.03 µg/mL (≈ 0.0826 µM) | O=C(O)c1cn(C2CC2)c2cc(N3CCNC(CF)C3)c(F)cc2c1=O (stereo not drawn) |
| ≤ 0.12 µg/mL | CCn1cc(C(=O)O)c(=O)c2cc(F)c(N3CCNC(CF)C3)cc21 (stereo not drawn) |

System: Escherichia coli
Test: In vitro minimal inhibitory concentration against Escherichia coli ATCC 25922 (Ec(A))
Type: functional
Conditions: not given
How it was run: as §2

| MIC | Structure (SMILES) |
| --- | --- |
| ≤ 0.015 µg/mL | CC1CN(c2cc3c(cc2F)c(=O)c(C(=O)O)cn3C2CC2)CCN1 (stereo not drawn) |
| 0.5 µg/mL (≈ 1.29 µM) | CCn1cc(C(=O)O)c(=O)c2cc(F)c(N3CCNC(C(F)F)C3)c(F)c21 (stereo not drawn) |
| 0.03 µg/mL (≈ 0.0826 µM) | O=C(O)c1cn(C2CC2)c2cc(N3CCNCC(F)C3)c(F)cc2c1=O (stereo not drawn) |
| 0.06 µg/mL (≈ 0.165 µM) | O=C(O)c1cn(C2CC2)c2cc(N3CCNC(CF)C3)c(F)cc2c1=O (stereo not drawn) |
| 0.12 µg/mL (≈ 0.342 µM) | CCn1cc(C(=O)O)c(=O)c2cc(F)c(N3CCNC(CF)C3)cc21 (stereo not drawn) |

System: Enterobacter cloacae
Test: In vitro minimal inhibitory concentration against Enterobacter cloacae VGH-84-39 (Et(c))
Type: functional
Conditions: not given

| MIC | Structure (SMILES) |
| --- | --- |
| 0.015 µg/mL (≈ 0.0434 µM) | CC1CN(c2cc3c(cc2F)c(=O)c(C(=O)O)cn3C2CC2)CCN1 (stereo not drawn) |
| 1 µg/mL (≈ 2.58 µM) | CCn1cc(C(=O)O)c(=O)c2cc(F)c(N3CCNC(C(F)F)C3)c(F)c21 (stereo not drawn) |
| 0.06 µg/mL (≈ 0.165 µM) | O=C(O)c1cn(C2CC2)c2cc(N3CCNCC(F)C3)c(F)cc2c1=O (stereo not drawn) |
| 0.12 µg/mL (≈ 0.33 µM) | O=C(O)c1cn(C2CC2)c2cc(N3CCNC(CF)C3)c(F)cc2c1=O (stereo not drawn) |
| 0.12 µg/mL (≈ 0.342 µM) | CCn1cc(C(=O)O)c(=O)c2cc(F)c(N3CCNC(CF)C3)cc21 (stereo not drawn) |

System: Morganella morganii
Test: In vitro minimal inhibitory concentration against Morganella morganii CMC-84-39 (Mn)
Type: functional
Conditions: not given
How it was run: as §2

| MIC | Structure (SMILES) |
| --- | --- |
| 0.03 µg/mL (≈ 0.0869 µM) | CC1CN(c2cc3c(cc2F)c(=O)c(C(=O)O)cn3C2CC2)CCN1 (stereo not drawn) |
| 1 µg/mL (≈ 2.58 µM) | CCn1cc(C(=O)O)c(=O)c2cc(F)c(N3CCNC(C(F)F)C3)c(F)c21 (stereo not drawn) |
| 0.06 µg/mL (≈ 0.165 µM) | O=C(O)c1cn(C2CC2)c2cc(N3CCNCC(F)C3)c(F)cc2c1=O (stereo not drawn) |
| 0.12 µg/mL (≈ 0.33 µM) | O=C(O)c1cn(C2CC2)c2cc(N3CCNC(CF)C3)c(F)cc2c1=O (stereo not drawn) |
| 0.12 µg/mL (≈ 0.342 µM) | CCn1cc(C(=O)O)c(=O)c2cc(F)c(N3CCNC(CF)C3)cc21 (stereo not drawn) |

System: Pseudomonas aeruginosa
Test: In vitro minimal inhibitory concentration against Pseudomonas aeruginosa 12-4-4 (Pa)
Type: functional
Conditions: not given
How it was run: as §2

| MIC | Structure (SMILES) |
| --- | --- |
| 0.25 µg/mL (≈ 0.724 µM) | CC1CN(c2cc3c(cc2F)c(=O)c(C(=O)O)cn3C2CC2)CCN1 (stereo not drawn) |
| 32 µg/mL (≈ 82.6 µM) | CCn1cc(C(=O)O)c(=O)c2cc(F)c(N3CCNC(C(F)F)C3)c(F)c21 (stereo not drawn) |
| 2 µg/mL (≈ 5.5 µM) | O=C(O)c1cn(C2CC2)c2cc(N3CCNCC(F)C3)c(F)cc2c1=O (stereo not drawn) |
| 2 µg/mL (≈ 5.5 µM) | O=C(O)c1cn(C2CC2)c2cc(N3CCNC(CF)C3)c(F)cc2c1=O (stereo not drawn) |
| 32 µg/mL (≈ 91.1 µM) | CCn1cc(C(=O)O)c(=O)c2cc(F)c(N3CCNC(CF)C3)cc21 (stereo not drawn) |

System: Staphylococcus aureus
Test: Median effective dose against female mice infected with Staphylococcus aureus Smith after oral administration
Type: functional
Conditions: not given
How it was run: as §1

| Structure (SMILES) | ED50 |
| --- | --- |
| CC1CN(c2cc3c(cc2F)c(=O)c(C(=O)O)cn3C2CC2)CCN1 (stereo not drawn) | 2.4 mg/kg |
| O=C(O)c1cn(C2CC2)c2cc(N3CCNC(CF)C3)c(F)cc2c1=O (stereo not drawn) | 2.8 mg/kg |
| CCn1cc(C(=O)O)c(=O)c2cc(F)c(N3CCNC(CF)C3)cc21 (stereo not drawn) | 6 mg/kg |

System: Staphylococcus aureus
Test: Median effective dose against female mice infected with Staphylococcus aureus Smith after subcutaneous administration
Type: functional
Conditions: sc
How it was run: as §1

| Structure (SMILES) | ED50 |
| --- | --- |
| CC1CN(c2cc3c(cc2F)c(=O)c(C(=O)O)cn3C2CC2)CCN1 (stereo not drawn) | 0.61 mg/kg |
| O=C(O)c1cn(C2CC2)c2cc(N3CCNC(CF)C3)c(F)cc2c1=O (stereo not drawn) | 0.94 mg/kg |
| CCn1cc(C(=O)O)c(=O)c2cc(F)c(N3CCNC(CF)C3)cc21 (stereo not drawn) | 2.6 mg/kg |

System: Staphylococcus aureus
Test: In vitro minimal inhibitory concentration against Staphylococcus aureus ATCC 29213 (Sa(B))
Type: functional
Conditions: not given
How it was run: as §2

| MIC | Structure (SMILES) |
| --- | --- |
| 0.5 µg/mL (≈ 1.45 µM) | CC1CN(c2cc3c(cc2F)c(=O)c(C(=O)O)cn3C2CC2)CCN1 (stereo not drawn) |
| 0.25 µg/mL (≈ 0.645 µM) | CCn1cc(C(=O)O)c(=O)c2cc(F)c(N3CCNC(C(F)F)C3)c(F)c21 (stereo not drawn) |
| 1 µg/mL (≈ 2.75 µM) | O=C(O)c1cn(C2CC2)c2cc(N3CCNCC(F)C3)c(F)cc2c1=O (stereo not drawn) |
| 0.25 µg/mL (≈ 0.688 µM) | O=C(O)c1cn(C2CC2)c2cc(N3CCNC(CF)C3)c(F)cc2c1=O (stereo not drawn) |
| 0.25 µg/mL (≈ 0.712 µM) | CCn1cc(C(=O)O)c(=O)c2cc(F)c(N3CCNC(CF)C3)cc21 (stereo not drawn) |

System: Staphylococcus aureus
Test: In vitro minimal inhibitory concentration against Staphylococcus aureus Smith (MP) (Sa(A))
Type: functional
Conditions: not given
How it was run: as §2

| MIC | Structure (SMILES) |
| --- | --- |
| 0.12 µg/mL (≈ 0.347 µM) | CC1CN(c2cc3c(cc2F)c(=O)c(C(=O)O)cn3C2CC2)CCN1 (stereo not drawn) |
| 0.12 µg/mL (≈ 0.31 µM) | CCn1cc(C(=O)O)c(=O)c2cc(F)c(N3CCNC(C(F)F)C3)c(F)c21 (stereo not drawn) |
| 0.25 µg/mL (≈ 0.688 µM) | O=C(O)c1cn(C2CC2)c2cc(N3CCNCC(F)C3)c(F)cc2c1=O (stereo not drawn) |
| 0.12 µg/mL (≈ 0.33 µM) | O=C(O)c1cn(C2CC2)c2cc(N3CCNC(CF)C3)c(F)cc2c1=O (stereo not drawn) |
| ≤ 0.12 µg/mL | CCn1cc(C(=O)O)c(=O)c2cc(F)c(N3CCNC(CF)C3)cc21 (stereo not drawn) |

System: Enterococcus faecalis
Test: In vitro minimal inhibitory concentration against Streptococcus faecalis UCI-85 (Sf(U))
Type: functional
Conditions: not given
How it was run: as §2

| MIC | Structure (SMILES) |
| --- | --- |
| 2 µg/mL (≈ 5.79 µM) | CC1CN(c2cc3c(cc2F)c(=O)c(C(=O)O)cn3C2CC2)CCN1 (stereo not drawn) |
| 4 µg/mL (≈ 10.3 µM) | CCn1cc(C(=O)O)c(=O)c2cc(F)c(N3CCNC(C(F)F)C3)c(F)c21 (stereo not drawn) |
| 4 µg/mL (≈ 11 µM) | O=C(O)c1cn(C2CC2)c2cc(N3CCNCC(F)C3)c(F)cc2c1=O (stereo not drawn) |
| 2 µg/mL (≈ 5.5 µM) | O=C(O)c1cn(C2CC2)c2cc(N3CCNC(CF)C3)c(F)cc2c1=O (stereo not drawn) |
| 4 µg/mL (≈ 11.4 µM) | CCn1cc(C(=O)O)c(=O)c2cc(F)c(N3CCNC(CF)C3)cc21 (stereo not drawn) |

System: not listed separately
Test: Ratio of ED50 value of (po/sc) was determined for Staphylococcus aureus Smith
Type: functional
Conditions: not given
How it was run: (§3)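 Oral and subcutaneous ED50 values from ip-infected CD-1 female mice (treated 0.5 h post-infection, 2-fold doses in 0.2% aqueous agar, five mice/dose, 7-day survival, three pooled tests, probit analysis); ratio taken as po ED50 divided by sc ED50, as an index of absorption.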

| Structure (SMILES) | Ratio |
| --- | --- |
| CC1CN(c2cc3c(cc2F)c(=O)c(C(=O)O)cn3C2CC2)CCN1 (stereo not drawn) | 3.9 |
| O=C(O)c1cn(C2CC2)c2cc(N3CCNC(CF)C3)c(F)cc2c1=O (stereo not drawn) | 3 |
| CCn1cc(C(=O)O)c(=O)c2cc(F)c(N3CCNC(CF)C3)cc21 (stereo not drawn) | 2.3 |

System: not listed separately
Test: Ratio of ED50 value of (po/sc) was determined for Escherichia coli #311
Type: functional
Conditions: not given
How it was run: as §3

| Structure (SMILES) | Ratio |
| --- | --- |
| CC1CN(c2cc3c(cc2F)c(=O)c(C(=O)O)cn3C2CC2)CCN1 (stereo not drawn) | 4.7 |
| O=C(O)c1cn(C2CC2)c2cc(N3CCNC(CF)C3)c(F)cc2c1=O (stereo not drawn) | 2 |
| CCn1cc(C(=O)O)c(=O)c2cc(F)c(N3CCNC(CF)C3)cc21 (stereo not drawn) | 1 |

System: Enterococcus faecalis
Test: In vitro minimal inhibitory concentration Streptococcus faecalis VGH-84 (Sf(V))
Type: functional
Conditions: not given
How it was run: as §2

| MIC | Structure (SMILES) |
| --- | --- |
| 1 µg/mL (≈ 2.9 µM) | CC1CN(c2cc3c(cc2F)c(=O)c(C(=O)O)cn3C2CC2)CCN1 (stereo not drawn) |
| 4 µg/mL (≈ 10.3 µM) | CCn1cc(C(=O)O)c(=O)c2cc(F)c(N3CCNC(C(F)F)C3)c(F)c21 (stereo not drawn) |
| 4 µg/mL (≈ 11 µM) | O=C(O)c1cn(C2CC2)c2cc(N3CCNCC(F)C3)c(F)cc2c1=O (stereo not drawn) |
| 1 µg/mL (≈ 2.75 µM) | O=C(O)c1cn(C2CC2)c2cc(N3CCNC(CF)C3)c(F)cc2c1=O (stereo not drawn) |
| 2 µg/mL (≈ 5.69 µM) | CCn1cc(C(=O)O)c(=O)c2cc(F)c(N3CCNC(CF)C3)cc21 (stereo not drawn) |
